The structures appear in SMILES notation.

Data set [1] addresses T1, Vascular endothelial growth factor receptor 2 (Homo sapiens, UniProt P35968). The experiment in a line: Inhibition of phosphorylated-Kdr after 30 mins.
Data set [2] addresses T1, Vascular endothelial growth factor receptor 2. Kind of data set: Inhibition of unphosphorylated-Kdr after 30 mins.
The test system of data set [3] is HUVEC. The experiment in a line: Antiproliferative activity against VEGF-driven HUVEC. In kind it is functional, cell-based. Particulars: Homo sapiens.
Data set [4] deals with HUVEC. The experiment in a line: Antiproliferative activity against bFGF-driven HUVEC. In kind it is functional, cell-based. Particulars: Homo sapiens.
Data set [5] is described as follows: Clearance in rat at 100 mg/kg. In kind it is ADME, organism-based. Set-up: dose 100 mg/kg. Particulars: in vivo.
Data set [6] is described as follows: AUC in rat at 100 mg/kg. In kind it is ADME, organism-based. Details: dose 100 mg/kg. Particulars: plasma.
Another data set concerns A-431. Kind of data set: Antitumor activity in A431 cells xenografted po dosed nude mouse assessed as delay in disease progression administered twice daily. In kind it is functional, organism-based. Particulars: Homo sapiens. In a few lines:
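Nude mice bearing A431 human […] epidermoid carcinoma xenografts received oral doses twice daily at 37.5, 75 or 150 mg/kg, against vehicle. Tumor size (cubic mm) was followed from about day 5 to day 23, with percent body weight also tracked. Groups were compared by p-values.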

Data set [7] can be described thus: Bioavailability in rat at 100 mg/kg. In kind it is ADME, organism-based. The following applies: in vivo.

T1 sequence (P35968 whole entry): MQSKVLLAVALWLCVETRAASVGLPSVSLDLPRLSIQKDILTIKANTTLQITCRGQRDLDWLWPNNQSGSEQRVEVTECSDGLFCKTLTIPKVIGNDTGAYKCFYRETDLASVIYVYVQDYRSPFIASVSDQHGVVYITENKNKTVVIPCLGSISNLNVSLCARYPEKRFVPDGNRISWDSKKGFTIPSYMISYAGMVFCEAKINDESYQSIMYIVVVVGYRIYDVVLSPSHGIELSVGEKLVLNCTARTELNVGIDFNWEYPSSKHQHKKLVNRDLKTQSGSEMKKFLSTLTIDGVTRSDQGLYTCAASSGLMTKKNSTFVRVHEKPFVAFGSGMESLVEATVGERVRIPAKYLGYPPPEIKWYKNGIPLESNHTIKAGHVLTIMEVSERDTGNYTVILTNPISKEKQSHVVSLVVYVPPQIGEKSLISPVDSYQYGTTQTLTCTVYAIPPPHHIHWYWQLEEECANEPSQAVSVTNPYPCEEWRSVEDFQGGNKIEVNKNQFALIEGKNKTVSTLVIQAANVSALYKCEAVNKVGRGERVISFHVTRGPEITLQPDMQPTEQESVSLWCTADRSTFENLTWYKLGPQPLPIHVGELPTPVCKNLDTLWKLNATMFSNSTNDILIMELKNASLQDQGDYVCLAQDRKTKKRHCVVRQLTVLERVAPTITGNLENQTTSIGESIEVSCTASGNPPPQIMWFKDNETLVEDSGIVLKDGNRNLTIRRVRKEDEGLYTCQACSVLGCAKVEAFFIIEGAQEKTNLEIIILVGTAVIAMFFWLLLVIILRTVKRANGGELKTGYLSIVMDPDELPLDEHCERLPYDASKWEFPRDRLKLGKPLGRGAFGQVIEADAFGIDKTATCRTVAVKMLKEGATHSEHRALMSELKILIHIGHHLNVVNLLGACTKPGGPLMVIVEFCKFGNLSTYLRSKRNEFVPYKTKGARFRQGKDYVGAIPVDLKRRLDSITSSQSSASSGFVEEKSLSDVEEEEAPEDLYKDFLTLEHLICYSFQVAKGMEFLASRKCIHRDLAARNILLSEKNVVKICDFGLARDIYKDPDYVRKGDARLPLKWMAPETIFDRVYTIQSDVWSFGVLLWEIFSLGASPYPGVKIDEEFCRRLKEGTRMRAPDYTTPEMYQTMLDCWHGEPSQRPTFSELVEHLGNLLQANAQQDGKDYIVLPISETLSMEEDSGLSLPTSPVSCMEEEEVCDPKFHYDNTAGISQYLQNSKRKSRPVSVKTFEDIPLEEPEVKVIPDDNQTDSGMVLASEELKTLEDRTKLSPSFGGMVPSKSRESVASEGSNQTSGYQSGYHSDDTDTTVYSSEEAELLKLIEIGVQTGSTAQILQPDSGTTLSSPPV

As for `CC(O)c1cccc(NC(=O)c2cccnc2NCc2ccncc2)c1` (configuration not stated), the Ki (usually the equilibrium dissociation constant of an inhibitor or competing ligand from its target) in data set [1] is > 6.66 µM.

For `O=C(Nc1ccc(C(F)(F)F)cc1)c1cccnc1NCc1ccncc1`, the Ki in data set [1] was 0.009 µM.

With `O=C(Nc1ccccc1Oc1ccccc1)c1cccnc1NCc1ccncc1`, the Ki in data set [1] was > 20 µM.

`O=C(Nc1ccc(Cl)cc1)c1cc(Br)cnc1NCc1ccncc1` registered a Ki in data set [1] of 0.49 µM.

For `O=C(Nc1ccc(Cl)c(C(F)(F)F)c1)c1cccnc1NCc1ccncc1`, affinity in data set [1] was put at a Ki of 0.004 µM.

The compound `O=C(Nc1ccc(Oc2ccccc2)cc1)c1cccnc1NCc1ccc2c(c1)OCO2` yielded a Ki in data set [1] of 0.038 µM. This Ki is about 9.5-fold higher than that of the compound before.

Take `Cc1ccc(C(=O)Nc2ccc(Cl)cc2)c(NCc2ccncc2)n1`: the Ki in data set [2] is > 10 µM.

For `O=C(Nc1cccc(Cl)c1)c1cccnc1NCc1ccncc1`, in data set [1], the Ki turned out to be 0.002 µM. The IC50 (commonly the point on the concentration scale where inhibition reaches its midpoint) with HUVEC [3] was 0.04 µM; in the data set on HUVEC [4] it was > 1 µM.

For the compound `O=C(Nc1ccc(Cl)cc1)c1sccc1NCc1ccncc1`, in data set [2], the Ki turned out to be 0.12 µM. That is a sub-micromolar value.

For the compound `CCc1cccc(NC(=O)c2cccnc2NCc2ccncc2)c1`, the Ki in data set [1] is 0.106 µM.

Turning to `O=C(Nc1ccc(Cl)cc1)c1cccnc1NCc1ccncc1`, the IC50 in the data set with HUVEC [3] was 0.008 µM; in the data set with HUVEC [4] it was > 1 µM. Besides, in data set [5], the clearance – broadly, a measure of how efficiently the substance is removed, as volume per time – was 4.4 L/h/kg. In data set [2], this compound registered an inhibition constant Ki of 0.008 µM. In addition, the AUC (as a rule, the area under the concentration-time curve, a measure of exposure) in data set [6] stood at 20 µg·h/mL. Besides, in the data set on A-431, the Activity result is “Dose-dependent effect”. Besides, in data set [7], the bioavailability (commonly dose-corrected exposure relative to a reference, in per cent) was found to be 45%.

Take `CN1CCN(c2ccc(NC(=O)c3cccnc3NCc3ccncc3)cc2)CC1`: in data set [1], the Ki is > 6.66 µM.

Regarding `O=C(Nc1ccc(OC(F)(F)F)cc1)c1cccnc1NCc1ccncc1`, affinity in data set [1] was put at a Ki of 0.023 µM.

Turning to `O=C(Nc1ccc(C2CCCCC2)cc1)c1cccnc1NCc1ccncc1`, the affinity in data set [1] corresponds to a Ki of 0.002 µM. Against the preceding compound, the Ki is about 12-fold lower.

In turn, `O=C(Nc1cc(C(F)(F)F)cc(C(F)(F)F)c1)c1cccnc1NCc1ccncc1` gave a Ki in data set [1] of 0.008 µM.

Regarding `O=C(Nc1ccc(Cl)c(Cl)c1)c1cccnc1NCc1ccncc1`, in data set [1], the affinity corresponds to a Ki of 0.017 µM.

Regarding `O=C(Nc1ccc(Cl)cc1)C1CCCCC1NCc1ccncc1` (configuration not stated), the Ki in data set [1] was > 10 µM.

Regarding `O=C(Nc1ccc(Oc2ccccc2)cc1)c1cccnc1NCc1ccc(F)cc1`, the Ki in data set [1] was found to be 0.135 µM. This counts as sub-micromolar.

`CCOC(=O)c1coc(-c2cccc(NC(=O)c3cccnc3NCc3ccncc3)c2)c1` had a Ki in data set [1] of 0.029 µM.

In data set [1], `O=C(Nc1ccc(Cl)cc1)c1ccccc1NCc1ccncc1` gave a Ki of 0.015 µM.

Regarding `O=C(Nc1ccc(Cl)cc1)c1ncccc1NCc1ccncc1`, the Ki in data set [1] was > 10 µM.

Regarding `O=C(Nc1ccc(Cl)cc1)c1cncnc1NCc1ccncc1`, the affinity in data set [1] corresponds to a Ki of 0.14 µM.

On to `O=C(Nc1ccc(Oc2ccccc2)cc1)c1cccnc1Nc1csc2ccccc12`, for which, in data set [1], the Ki is > 20 µM.

`O=C(Nc1ccc(Oc2ccccc2)cc1)c1cccnc1Nc1ccc2cn[nH]c2c1` yielded a Ki in data set [1] of 0.07 µM.

These data come from ChEMBL document CHEMBL1140496, “Discovery of N-phenyl nicotinamides as potent inhibitors of Kdr” (Bioorg Med Chem Lett, 2007).
